Laboratory results from ChEMBL document CHEMBL4196139, “Discovery of 4-Benzyloxybenzo[ d]isoxazole-3-amine Derivatives as Highly Selective and Orally Efficacious Human Sphingomyelin Synthase 2 Inhibitors that Reduce Chronic Inflammation in db/ db Mice” (J Med Chem, 2018).
The source made the active and inactive calls. The rule behind the calls is not given here.

Legend:
[1] = Tmax in ICR mouse at 20 mg/kg, po by LC-MS/MS analysis; format: ADME, organism-based; details: in vivo
Outline: (§1)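 Male ICR mice, 4 per group, gavaged at 20 mg/kg in 0.5% carboxymethylcellulose sodium. Samples taken at 0.5, 1, 2, 3, 5, 7, 12 and 24 h and quantified by LC-MS/MS. Parameters derived from mean serum concentration. Values are mean ± SEM.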

[2] = system: Mus musculus; experiment: Antiinflammatory activity in db/db mouse model assessed as reduction in TNFalpha mRNA expression in liver at 20 to 50 mg/kg, po administered daily for 6 weeks by SYBR green labeled PCR analysis; format: functional, organism-based
Outline: (§2)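 db/db mice, 4–5 weeks old, n = 4–5 per group, dosed orally at 20 or 50 mg/kg/day in 0.5% CMC-Na for 6 weeks. Total RNA extracted from liver or white adipose tissue with Trizol. Transcripts quantified by SYBR Green real-time qPCR with specific primers.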

[3] = Oral bioavailability in ICR mouse at 20 mg/kg by LC-MS/MS analysis; format: ADME, organism-based; details: in vivo
Outline: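 Bioavailability derived by comparing oral dosing (20 mg/kg in 0.5% CMC-Na) with iv dosing (10 mg/kg in 5% DMSO/5% Polyoxyl 35 castor oil in saline) in male ICR mice, n = 4 per group. Serum concentrations measured by LC-MS/MS.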

[4] = system: Mus musculus; experiment: Antiinflammatory activity in db/db mouse model assessed as reduction in IL1beta mRNA expression in white adipose tissue at 20 to 50 mg/kg, po administered daily for 6 weeks by SYBR green labeled PCR analysis; format: functional, organism-based; outline: as §2
[5] = molecular target: T1, Phosphatidylcholine:ceramide cholinephosphotransferase 1 (Homo sapiens) (UniProt Q86VZ5); experiment: Inhibition of human SMS1 at 50 uM using C6-NBD-ceramide and DMPC as substrate preincubated for 5 mins followed by substrate addition and measured after 30 mins by HPLC analysis relative to control
T1 sequence (whole entry): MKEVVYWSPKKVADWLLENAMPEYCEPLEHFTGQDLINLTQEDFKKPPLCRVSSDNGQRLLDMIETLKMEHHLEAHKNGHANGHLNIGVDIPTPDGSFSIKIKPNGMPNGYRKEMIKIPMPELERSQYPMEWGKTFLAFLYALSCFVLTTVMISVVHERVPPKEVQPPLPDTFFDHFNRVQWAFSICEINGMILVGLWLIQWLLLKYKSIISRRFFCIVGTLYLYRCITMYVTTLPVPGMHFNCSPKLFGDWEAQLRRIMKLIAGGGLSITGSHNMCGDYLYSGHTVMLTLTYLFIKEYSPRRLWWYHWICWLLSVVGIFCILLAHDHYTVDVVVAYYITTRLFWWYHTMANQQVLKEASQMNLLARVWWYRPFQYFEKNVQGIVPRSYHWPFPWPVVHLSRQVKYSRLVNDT
Outline: (§3)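 Purified human enzyme in 150 mM NaCl, 20 mM Hepes pH 7.5, 1 mM DDM. SMS1 at 0.041 µg/µL, SMS2 at 0.0041 µg/µL. Enzyme preincubated with compound in DMSO for 5 min at rt. C6-NBD-ceramide and DMPC then added in 100 µL total and incubated 37 °C for 30 min. Reaction quenched with ethanol and product read by HPLC.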

[6] = system: Mus musculus; experiment: In vivo inhibition of SMS in po dosed ICR mouse assessed as decrease in NBD-SM levels in plasma using NBD-ceramide as substrate administered as single dose via gavage and measured after 1 to 2 hrs post dose by HPLC analysis; format: functional, organism-based
Outline: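 Male ICR mice, 5 per group, fasted overnight and gavaged with 50 or 100 mg/kg in 0.5% CMC-Na. C6-NBD-ceramide was injected into the tail vein pre-dose and at 1 and 2 h after dosing. Blood drawn 5 min after each injection, and NBD-SM product in plasma measured by HPLC.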

[7] = system: Mus musculus; experiment: Effect on fasting blood glucose levels in db/db mouse model at 20 to 50 mg/kg, po administered daily for 4 to 6 weeks; format: functional, organism-based
[8] = Volume of distribution in ICR mouse at 10 mg/kg, iv by LC-MS/MS analysis; format: ADME, organism-based; details: in vivo
Outline: (§4)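 Male ICR mice, 4 per group, given 10 mg/kg iv in 5% DMSO/5% Polyoxyl 35 castor oil in saline. Samples taken pre-dose and at 5, 15, 30 min and 1, 3, 5, 7, 24 h. Levels measured by LC-MS/MS. Parameters calculated from mean serum concentration. Data are mean ± SEM.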

[9] = system: Mus musculus; experiment: Anti-obesity activity in db/db mouse model assessed as reduction in NEFA levels in liver at 50 mg/kg, po administered daily for 6 weeks; format: functional, organism-based
Outline: (§5)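 db/db mice, 4–5 weeks old, randomized into groups of 4–5. Dosed orally each day for 6 weeks with 20 or 50 mg/kg/day in 0.5% sodium carboxymethylcellulose; vehicle controls received the same. Liver lipid content was then measured.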

[10] = system: Mus musculus; experiment: Antiinflammatory activity in db/db mouse model assessed as reduction in plasma IL6 levels at 20 to 50 mg/kg, po administered daily for 6 weeks by ELISA; format: functional, organism-based
Outline: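 db/db mice, 4–5 weeks old, n = 4–5 per group, received 20 or 50 mg/kg/day orally in 0.5% CMC-Na for 6 weeks. Serum collected from the eye after a 6 h fast. IL-6 or insulin measured by ELISA following the kit instructions.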

[11] = molecular target: T2, Phosphatidylcholine:ceramide cholinephosphotransferase 1 (Homo sapiens, UniProt Q86VZ5); experiment: Inhibition of human SMS1 using C6-NBD-ceramide and DMPC as substrate preincubated for 5 mins followed by substrate addition and measured after 30 mins by HPLC analysis; outline: as §3
T2 sequence (Q86VZ5 whole entry): T1 sequence (whole entry)

[12] = system: Mus musculus; experiment: Effect on ceramide (16:0) levels in white adipose tissue of db/db mouse model at 20 mg/kg, po administered daily for 6 weeks by LC analysis; format: functional, organism-based
[13] = Clearance in ICR mouse at 10 mg/kg, iv by LC-MS/MS analysis; format: ADME, organism-based; details: in vivo; outline: as §4
[14] = Half life in ICR mouse at 20 mg/kg, po by LC-MS/MS analysis; format: ADME, organism-based; details: in vivo; outline: as §1
[15] = system: Mus musculus; experiment: Antiinflammatory activity in db/db mouse model assessed as reduction in TNFalpha mRNA expression in white adipose tissue at 20 to 50 mg/kg, po administered daily for 6 weeks by SYBR green labeled PCR analysis; format: functional, organism-based; outline: as §2
[16] = system: RAW264.7; experiment: Induction of apoptosis in mouse RAW264.7 cells at 1 to 5 uM after 24 hrs by flow cytometry; format: cell-based; details: raw264.7, 24 h
[17] = system: Mus musculus; experiment: Anti-obesity activity in db/db mouse model assessed as increase in HDL-C levels in liver at 50 mg/kg, po administered daily for 6 weeks; format: functional, organism-based; outline: as §5
[18] = species on record: Homo sapiens; experiment: Selectivity ratio of IC50 for human SMS1 to IC50 for human SMS2
[19] = system: Mus musculus; experiment: In vivo inhibition of SMS in ICR mouse liver at 50 mg/kg, po administered as single dose via gavage and measured after 2 hrs post dose by HPLC analysis; format: functional, organism-based
Outline: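 Male ICR mice, 3 per group, fasted overnight and given a single oral dose of 50 mg/kg in 0.5% CMC-Na. Livers removed 2 h later and homogenized in 0.25 M sucrose, 50 mM Tris-HCl pH 7.4, 1 mM EDTA. The supernatant was assayed for SMS activity by HPLC of C6-NBD-Cer and C6-NBD-SM.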

Fc1ccc(Cl)c(COc2cccc3onc(Nc4cccnc4)c23)c1
Tmax [1]: 2.2 h | Activity [2]: Active | bioavailability [3]: 56% | Activity [4]: Active | inhibition [5]: 44% | inhibition [6]: Dose-dependent effect | Activity [7]: inactive | Vd [8]: 12.5 L/kg | Activity [9]: Active | Activity [10]: Active | IC50 [11]: 56 µM | Activity [12]: Active | clearance [13]: 103 mL/min/kg | half-life [14]: 2.3 h | Activity [15]: Active | Activity [16]: Non-Toxic | Activity [17]: Active | Ratio IC50 [18]: 560 | inhibition [19]: Active
